From ChEMBL document CHEMBL3612019, “Revisiting 1,3,4-Oxadiazol-2-ones: Utilization in the Development of ABHD6 Inhibitors” (Bioorg Med Chem, 2015)
Activity calls are given as the source filed them. The calls are words filed in the database; no cut-off is given here.

Key:
[1] = target: T1, Monoacylglycerol lipase ABHD6 (Homo sapiens) (UniProt Q9BV23); assay: Reversible inhibition of human ABHD6 expressed in HEK293 cells at 1 uM pre-incubated for 10 mins before 2-AG substrate addition followed by rapid 40 fold compound dilution measured after 10 to 90 mins by HPLC method; format: cell-based
T1 sequence (whole entry): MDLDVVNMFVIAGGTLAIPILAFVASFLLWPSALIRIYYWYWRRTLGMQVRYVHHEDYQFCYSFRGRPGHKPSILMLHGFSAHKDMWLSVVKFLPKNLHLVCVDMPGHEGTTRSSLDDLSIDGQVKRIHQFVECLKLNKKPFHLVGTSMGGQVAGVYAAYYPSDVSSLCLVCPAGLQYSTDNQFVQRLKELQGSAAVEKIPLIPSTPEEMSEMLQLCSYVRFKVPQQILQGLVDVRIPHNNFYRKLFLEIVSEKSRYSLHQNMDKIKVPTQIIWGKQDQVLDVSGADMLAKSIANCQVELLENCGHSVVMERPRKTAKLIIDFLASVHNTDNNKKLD

[2] = target: T1, Monoacylglycerol lipase ABHD6 (Homo sapiens); assay: Inhibition of human ABHD6 expressed in HEK293 cells assessed as remaining enzyme activity by measuring reduction in glycerol production from 1-AG hydrolysis at 1 uM pre-incubated for 30 mins before 1-AG substrate addition and measured 90 mins post substrate addition by fluorescence method; values are per cent of control
[3] = target: T2, Lysophosphatidylserine lipase ABHD12 (Homo sapiens) (UniProt Q8N2K0); assay: Inhibition of human ABHD12 expressed in HEK293 cells assessed as remaining enzyme activity at 1 uM pre-incubated for 10 mins before 2-AG substrate addition by HPLC method; format: cell-based
T2 sequence (whole entry): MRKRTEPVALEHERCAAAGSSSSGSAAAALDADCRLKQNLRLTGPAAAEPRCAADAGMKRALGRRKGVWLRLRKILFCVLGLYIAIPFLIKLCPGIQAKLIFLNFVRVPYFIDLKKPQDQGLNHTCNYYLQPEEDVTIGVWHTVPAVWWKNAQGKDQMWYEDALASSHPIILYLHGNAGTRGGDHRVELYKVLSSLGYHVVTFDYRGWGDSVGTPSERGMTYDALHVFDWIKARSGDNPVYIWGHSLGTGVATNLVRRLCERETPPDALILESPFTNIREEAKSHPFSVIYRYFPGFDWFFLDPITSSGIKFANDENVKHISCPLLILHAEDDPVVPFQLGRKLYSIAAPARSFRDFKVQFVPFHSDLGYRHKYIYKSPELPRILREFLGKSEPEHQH

[4] = target: T3, Monoglyceride lipase (Homo sapiens) (UniProt Q99685); assay: Inhibition of human MAGL expressed in HEK293 cells at 10 uM pre-incubated for 10 mins before 2-AG substrate addition by HPLC method; format: cell-based
T3 sequence (whole entry): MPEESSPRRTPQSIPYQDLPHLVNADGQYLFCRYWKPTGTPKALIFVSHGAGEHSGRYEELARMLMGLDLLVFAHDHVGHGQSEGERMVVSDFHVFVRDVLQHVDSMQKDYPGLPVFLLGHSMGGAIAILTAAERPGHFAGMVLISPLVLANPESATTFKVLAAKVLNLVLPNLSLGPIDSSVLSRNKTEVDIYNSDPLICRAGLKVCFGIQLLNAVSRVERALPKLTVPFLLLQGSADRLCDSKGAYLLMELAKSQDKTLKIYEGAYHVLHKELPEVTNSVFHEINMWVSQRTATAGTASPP
Summary of the method: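 Lysates of hMAGL-overexpressing HEK293 cells in 50 mM Tris–HCl pH 7.4 with 1 mM EDTA. After a 10 min preincubation with inhibitor or DMSO, 2-AG was added (final 50 µM) and incubated 10 min at 37 °C. The reaction was stopped and samples centrifuged. Arachidonic acid formation and 2-AG depletion were measured by HPLC. Replicates as for the FAAH assay.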

[5] = target: T4, Fatty-acid amide hydrolase 1 (Homo sapiens) (UniProt O00519); assay: Inhibition of human FAAH expressed in COS7 cell membranes at 10 uM pre-incubated for 10 mins before [3H]-AEA substrate addition by liquid scintillation counting; conditions: COS-7
T4 sequence (whole entry): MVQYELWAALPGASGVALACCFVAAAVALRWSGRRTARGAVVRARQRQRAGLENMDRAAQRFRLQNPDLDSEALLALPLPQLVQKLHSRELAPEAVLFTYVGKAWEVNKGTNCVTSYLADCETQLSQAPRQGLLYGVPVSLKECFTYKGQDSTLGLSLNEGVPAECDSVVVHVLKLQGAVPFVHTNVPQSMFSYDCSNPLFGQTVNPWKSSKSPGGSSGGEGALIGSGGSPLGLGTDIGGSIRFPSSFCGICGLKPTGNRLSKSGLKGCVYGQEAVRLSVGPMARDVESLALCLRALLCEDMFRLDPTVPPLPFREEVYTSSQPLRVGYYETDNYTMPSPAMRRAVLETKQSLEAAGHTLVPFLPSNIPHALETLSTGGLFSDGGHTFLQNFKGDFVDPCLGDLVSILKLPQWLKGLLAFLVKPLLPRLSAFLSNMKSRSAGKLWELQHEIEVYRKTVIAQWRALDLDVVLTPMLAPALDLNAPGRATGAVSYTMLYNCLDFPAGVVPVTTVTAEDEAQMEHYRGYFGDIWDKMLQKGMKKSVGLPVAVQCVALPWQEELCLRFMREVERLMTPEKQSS

Compound | inhibition [1] | residual activity [2] [%] | inhibition [3] | inhibition [4] [%] | inhibition [5]
CCCCCCCCCCC[C@@H](C[C@@H]1OC(=O)[C@H]1CCCCCC)OC(=O)[C@H](CC(C)C)NC=O | Active | – | – | – | –
CCOc1nn(Cc2cccc([N+](=O)[O-])c2)c(=O)o1 | – | 63 | inactive | 30 | inactive
